Bioassay records deposited in PubChem by several laboratories.
Hits are enriched below; roughly 2.9% of the tested compounds scored in any of these assays.
Mot1-301 SUMO: yeast Mot1-301 growth rescue at high temperature, primary screen, SUMOylation pathway inhibitor project, S. cerevisiae, ATP luminescence, 38.5C. S. cerevisiae Mot1-301 growth rescue; percent above DMSO median, 100 means doubled. growth rescue, % at 18.8 µM. 1% of 320,000 active. AID 2716, 2010;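 active means every valid replicate shows activation above 250% relative to neutral control wells; inactive means the rest, any valid replicate at or below 250%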;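 further: OY570 slx delta 5 strain wells were the positive control but not used for scaling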
NALP1 inh: NALP1 inflammasome inhibitors in reconstituted yeast, colorimetric, S. cerevisiae, triplicate retest; inhibition, % at 10 µM; AID 2071, 2009; 0.61% of 280,000 active; S. cerevisiae NALP1/ASC/caspase-1 growth, X-gal OD620, 72 h; in the data active means inhibition mostly above about 24%, no sharp cut-off; inactive means mostly below about 32%
FID counter: compounds displacing fluorescent DNA intercalator, primary screen, artefact control for HCV NS3 helicase inhibitor project, biochemical, FID fluorescence; inhibition, % at 7.9 µM; DNA fluorescent intercalator displacement; 0.17% of 290,000 active; in the data active means inhibition above about 37%;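 further: 0% = vehicle and 100% = reference compound; higher means more ethidium bromide displaced from hairpin DNA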
UBC9 SUMO inh: inhibitors of in vitro SUMOylation cascade, primary screen, biochemical, HTRF, uHTS. AID 2006, 2009. 0.36% of 290,000 active. inhibition, % at 35 µM. SUMO-conjugating enzyme UBC9 (Homo sapiens), P63279. HTRF SUMOylation assay, SAE1/SAE2 + UBC9; in the data active means inhibition above about 50%, passing the limit was not always enough
Target sequence (P63279 whole entry, looked up): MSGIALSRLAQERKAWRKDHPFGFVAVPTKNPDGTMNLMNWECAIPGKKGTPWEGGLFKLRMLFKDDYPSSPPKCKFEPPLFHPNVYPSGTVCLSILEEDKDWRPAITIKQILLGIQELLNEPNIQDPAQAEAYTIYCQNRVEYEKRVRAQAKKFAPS
VIM-2 inh: VIM-2 metallo-beta-lactamase inhibitors, primary screen, biochemical, epi-absorbance readout, Pseudomonas aeruginosa enzyme. purified VIM-2, nitrocefin hydrolysis, epi-absorbance fluorescence. inhibition, % at 5.6 µM. 0.89% of 290,000 active. AID 1527, 2009;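 active means inhibition above the mean of all tested compounds plus 3 SD, cutoff set per screening run, cut at about 7.5% in these data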;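 further: red hydrolysis product quenches plate fluorescence so inhibitors raise well fluorescence; 0% = enzyme with DMSO and 100% = DMSO without enzyme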
IMP-1 inhibitor: IMP-1 metallo-beta-lactamase inhibitors, primary screen, biochemical, epi-absorbance readout, Pseudomonas aeruginosa enzyme. metallo-beta-lactamase IMP-1 (Pseudomonas aeruginosa). purified IMP-1, nitrocefin hydrolysis, epi-absorbance fluorescence. inhibition, % at 5.6 µM. 0.45% of 290,000 active;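 active means inhibition above the mean plus 3 SD of all compounds in the same screening run, cut at about 4.5% in these data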;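 further: 0% = IMP-1 with DMSO and 100% = DMSO wells lacking enzyme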
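System: Purified recombinant IMP-1 metallo-beta-lactamase enzyme | Measured by: Fluorescence quenching readout, ex 480/em 530 nm | Replication: Singlicate | Incubation: 15 min preincubation plus 25 min reaction at 25 °C | Evaluation: Percent inhibition from optical density relative to buffer-blank wells | Benchmarks: DMSO with and without IMP-1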
An asterisk follows results filed as active; · = not tested or not shown.

SMILES	Mot1-301 SUMO	NALP1 inh	FID counter	UBC9 SUMO inh	VIM-2 inh	IMP-1 inhibitor
COc1cc(NS(=O)(=O)c2ccc3c(c2)C(C)(C)C(=O)N3C)cc(OC)c1	6	-4	-16	-8	0	-1
O=C(Cc1ccccc1)N/N=C/c1cc(Br)cc(Cl)c1O	358*	19	-6	-40	-1	-1
CCS(=O)(=O)N1CCN(CC2CC3C=CC2C3)CC1 (stereo not drawn)	349*	-5	-2	9	2	-2
Cc1ccc(/C=C/c2ccc(=O)n(Cc3ccccc3Cl)n2)cc1	-6	37*	-15	-5	0	-2
CO/C([O-])=N/c1c[n+](-c2ccc(Cl)cc2)no1	290*	7	-5	4	-1	-2
CCN(CCCNC(=O)CNC(=O)c1nn(-c2ccc(OC)cc2OC)c(=O)c2ccccc12)c1cccc(C)c1	-8	11	-28	19	-5	-3
COc1ccc(S(=O)(=O)N2CCCCC2)cc1NC(=O)Cc1sc(C)nc1-c1ccc(F)cc1	-7	·	·	·	·	·
O=C(Cn1cc[n+](Cc2ccccc2)c1)c1ccc([N+](=O)[O-])cc1	21	20	44*	1	-3	-3
COC(=O)c1ccc(N=C2SCC(=O)N2C)cc1	-7	13	-2	4	-1	-2
Cc1cc(=O)oc(C)c1C(=O)Nc1cccc2nonc12	324*	10	3	18	0	-1
CCCN(CCC)CCNC(=O)c1cc2c(=O)n(CC)c3ccccc3c2s1	8	·	18	17	10*	-1
CC(=O)c1ccc(N2CCN(S(=O)(=O)c3c(C)[nH]c(C)c3C(=O)N3CCCCC3)CC2)cc1	12	19	-48	26	-1	-1
O=C(O)CSc1cc(C(=O)c2ccccc2O)cn2c(=O)c3c4c(sc3nc12)CCCC4	·	·	-10	50*	-3	-1
CCC(CC)C(=O)NCc1ccc(OC)cc1	-9	15	1	-3	2	1
Cn1c(=O)c2c(ncn2CC(=O)N(Cc2ccccc2)c2ccccn2)n(C)c1=O	299*	10	-11	8	-1	0
Cc1ccc(C2C(C#N)=C(N)Oc3cc(C)oc(=O)c32)o1 (stereo not drawn)	-33	-24	-2	14	-4	-2
O=C(N/C(=C/c1cccc([N+](=O)[O-])c1)C(=O)N1CCCCC1)c1ccco1	-2	3	-20	-1	-3	-1
CC(C)CCn1nnnc1CN1CCN(c2ccccc2)CC1	8	-1	-27	2	-3	-1
Cc1ccc2nc(N3CCN(C(=O)c4ccco4)CC3)c3nncn3c2c1	-5	0	-36	13	4	-4
Cc1cc(C)cc(N2C(=O)CC(Sc3ccccc3C(=O)O)C2=O)c1 (stereo not drawn)	5	10	-6	12	-1	0
CCN(CC(=O)NCc1ccc(F)cc1)Cc1cc(=O)n2ccsc2n1	·	-18	-1	7	-4	7.6*
CC(=O)OCC(=O)[C@H]1CC[C@H]2[C@@H]3CCC4=CC(=O)CC[C@]4(C)[C@H]3CC[C@]12C	10	34	-28	18	-3	-3
COc1cccc(-c2n[nH]c(=S)n2Cc2ccco2)c1	-12	·	-19	15	9.1*	-5
CCN(C(=O)COC(=O)c1ccccc1NC(=O)c1ccco1)C1CCS(=O)(=O)C1 (stereo not drawn)	418*	4	-14	6	-1	-3
Cc1cc(C)n(-c2cccc(Cl)c2C#N)n1	49	·	-1	27	8.7*	-4
COc1ccc(-c2nc(NCCCN(C)C)c3ccccc3n2)cc1	-5	11	79*	-7	7	-4
